These results are taken from ChEMBL document CHEMBL1145071, “Oxindole-based compounds are selective inhibitors of Plasmodium falciparum cyclin dependent protein kinases” (J Med Chem, 2003).

One assay addresses T1, Protein kinase Pfmrk (Plasmodium falciparum, UniProt P90584).
T1 sequence (P90584 whole entry): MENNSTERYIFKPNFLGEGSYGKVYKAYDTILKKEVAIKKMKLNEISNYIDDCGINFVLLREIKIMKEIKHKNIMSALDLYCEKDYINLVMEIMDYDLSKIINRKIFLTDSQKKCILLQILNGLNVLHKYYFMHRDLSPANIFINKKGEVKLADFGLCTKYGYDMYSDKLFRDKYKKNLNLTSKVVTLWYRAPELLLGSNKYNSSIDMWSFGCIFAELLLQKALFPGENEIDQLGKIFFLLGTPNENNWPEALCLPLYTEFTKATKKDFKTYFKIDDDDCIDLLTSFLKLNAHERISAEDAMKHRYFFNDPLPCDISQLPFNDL
Briefly: Inhibitory activity against Plasmodium falciparum cyclin dependent protein kinase, Pfmrk.

For assay [1], the system named is Plasmodium falciparum. Briefly: Inhibitory activity against Plasmodium falciparum W2. The class given is functional, organism-based. In short, it runs like this:
(§1)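 Cultured D6 (chloroquine-sensitive) and W2 (chloroquine-resistant) clones in A+ red cells, 6% hematocrit, 10% human serum, 90% N2/5% O2/5% CO2. Cultures at 3% parasitemia with at least 70% rings placed in drug-precoated wells for 24 h. [3H]-hypoxanthine then added for a further 18 h; uptake counted after harvest. IC50 from four-parameter nonlinear regression.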

The next assay addresses PFPK5(P.falciparum) (Plasmodium falciparum, UniProt P61075). Description: Inhibition of Plasmodium falciparum cyclin dependent protein kinase, PfPK5.
Assay [2] relates to Plasmodium falciparum. Description: Inhibitory activity against Plasmodium falciparum D6. The class given is functional, organism-based. In short, it runs like this:
as §1

In assay [3] the target is Cyclin-dependent kinase 1/cyclin B (Homo sapiens, UniProt P06493). Briefly: Inhibition of human Cyclin-dependent kinase 1 cyclin B. The class given is protein-complex assay.

Chain of PFPK5(P.falciparum) (P61075 whole entry, looked up): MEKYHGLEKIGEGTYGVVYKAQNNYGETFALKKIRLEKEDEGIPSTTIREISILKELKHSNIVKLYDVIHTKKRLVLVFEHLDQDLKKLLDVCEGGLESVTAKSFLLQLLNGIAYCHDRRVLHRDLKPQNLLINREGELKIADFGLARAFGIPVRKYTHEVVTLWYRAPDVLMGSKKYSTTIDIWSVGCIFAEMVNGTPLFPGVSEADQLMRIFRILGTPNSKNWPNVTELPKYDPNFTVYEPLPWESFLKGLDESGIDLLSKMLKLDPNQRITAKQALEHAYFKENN

As usually defined, the IC50 is the concentration that gives 50% inhibition. Lower therefore signals greater potency in that assay. As to `N#C/C(C(N)=O)=C1\C(=O)Nc2ccccc21`, at Protein kinase Pfmrk, half-maximal inhibition (IC50) was put at 24 µM.
Turning to `O=C1Nc2ccc(Br)cc2/C1=C/C(=O)c1ccccc1`, the IC50 is greater than 15.2 µM with Plasmodium falciparum [1]; 120 µM against PFPK5(P.falciparum); greater than 15.2 µM with Plasmodium falciparum [2]; 3.1 µM against Protein kinase Pfmrk; 30 µM in assay [3].
For `O=C1Nc2ccccc2/C1=C\c1ccc(Cl)cc1`, the IC50 on Protein kinase Pfmrk is greater than 37 µM.
Same read-out and setting: in the case of `COc1cc2ncnc(Nc3cccc(O)c3)c2cc1OC` it was 168 µM.
Take `CC(C)[C@H](CO)Nc1nc(Nc2cccc(Cl)c2)c2ncn(C(C)C)c2n1` [PURVALANOLA]: the IC50 came out at 9.2 µM with Plasmodium falciparum [1], 2.6 µM in the assay with Plasmodium falciparum [2] and 26 µM at Protein kinase Pfmrk.
On Protein kinase Pfmrk, `O=C1Nc2ccccc2/C1=C\c1c(Cl)cccc1Cl` displayed an IC50 of 17 µM.
Regarding `O=C1Nc2ccccc2/C1=C/C(=O)c1ccc(Br)cc1`, the IC50 with Plasmodium falciparum [1] was greater than 15.2 µM; at PFPK5(P.falciparum), 130 µM; in the assay on Plasmodium falciparum [2], greater than 15.2 µM; against Protein kinase Pfmrk it was 3.5 µM; in assay [3] it was 12 µM.
Regarding `Cc1ccc(C(=O)/C=C2/C(=O)Nc3ccc(Br)cc32)cc1`, the IC50 in the assay with Plasmodium falciparum [1] is greater than 14.6 µM; against PFPK5(P.falciparum) it was 120 µM; in the assay with Plasmodium falciparum [2], greater than 14.6 µM; on Protein kinase Pfmrk, 2.9 µM; in assay [3], 29 µM.
Regarding `O=C1Nc2ccccc2/C1=C\C1CCCCN1` (configuration not stated), the IC50 at Protein kinase Pfmrk is greater than 21 µM.
Turning to `COC(=O)[C@@]1(Cc2ccc(O)c(CC=C(C)C)c2)OC(=O)C(O)=C1c1ccc(O)cc1` [BUTYROLACTONE I], the IC50 with Plasmodium falciparum [1] came to 11.7 µM; with Plasmodium falciparum [2], 11.7 µM; on Protein kinase Pfmrk, 94 µM.
Consider `Cn1cnc2c(NCc3ccccc3)nc(NCCO)nc21` [OLOMOUCINE], for which the IC50 was 8 µM in the assay with Plasmodium falciparum [1], 2.7 µM in the assay with Plasmodium falciparum [2] and greater than 1000 µM at Protein kinase Pfmrk.
Turning to `O=C1Cc2c([nH]c3ccc(Br)cc23)-c2ccccc2N1` [KENPAULLONE], the values for the IC50 in the assay on Plasmodium falciparum [1], in the assay with Plasmodium falciparum [2] and against Protein kinase Pfmrk were 3.8 µM, 3.8 µM and 15 µM, respectively.
At Protein kinase Pfmrk, `O=C1NC(=S)S/C1=C1\C(=O)Nc2ccc(F)cc21` yielded an IC50 greater than 19 µM.
On the same count and under the same terms, to `CC(=O)/C=C1/C(=O)Nc2ccccc21` belongs greater than 37 µM.
Turning to `O=C1Nc2ccccc2/C1=C\C(=O)c1ccccc1`, the IC50 in the assay on Plasmodium falciparum [1] is greater than 20 µM; against PFPK5(P.falciparum) it was 150 µM; with Plasmodium falciparum [2], greater than 20 µM; against Protein kinase Pfmrk it was 4 µM; in assay [3], greater than 16 µM.
`O=C1Nc2ccccc2/C1=C\c1ccc(O)cc1` came in with an IC50 against Protein kinase Pfmrk greater than 42 µM.
For the compound `CC(C)(C)C(=O)/C=C1/C(=O)Nc2ccccc21`, on Protein kinase Pfmrk, the IC50 was greater than 44 µM.
Consider `O=C1Nc2ccc(Br)cc2/C1=C\C(=O)c1ccc(F)cc1`, for which the IC50 is greater than 14.4 µM with Plasmodium falciparum [1]; 190 µM against PFPK5(P.falciparum); greater than 14.4 µM with Plasmodium falciparum [2]; 1.4 µM against Protein kinase Pfmrk; 29 µM in assay [3].
Regarding `CC[C@H](CO)Nc1nc(NCc2ccccc2)c2ncn(C(C)C)c2n1` [SELICICLIB], the figures for the IC50 in the assay on Plasmodium falciparum [1], with Plasmodium falciparum [2] and on Protein kinase Pfmrk were 28 µM, 33 µM and greater than 1000 µM, respectively.
Take `CN[C@@H]1C[C@H]2O[C@@](C)([C@@H]1OC)n1c3ccccc3c3c4c(c5c6ccccc6n2c5c31)C(=O)NC4` (single isomer, unassigned) [STAUROSPORINE]: the IC50 with Plasmodium falciparum [1] was found to be 0.15 µM; with Plasmodium falciparum [2], 0.19 µM; on Protein kinase Pfmrk, 4 µM.
The like results for `O=Nc1c(-c2c(O)[nH]c3ccccc23)[nH]c2ccccc12` [INDIRUBIN-3-MONOXIME] were, in that order, 1.1 µM, 0.6 µM and 30 µM.
`C/N=C/c1c(O)[nH]c2ccccc12`: the IC50 against Protein kinase Pfmrk was greater than 57 µM.
On the same count and under the same terms, to `CCOC(=O)/C(C#N)=C1/C(=O)Nc2ccccc21` belongs 41.7 µM; to `O=C1Nc2ccccc2/C1=C\c1ccc(C(F)(F)F)cc1`, 4.3 µM.
For the compound `O=C1Cc2c([nH]c3ccc([N+](=O)[O-])cc23)-c2ccccc2N1` [ALSTERPAULLONE], the results for the IC50 in the assay with Plasmodium falciparum [1], in the assay on Plasmodium falciparum [2] and against Protein kinase Pfmrk were 4.3 µM, 4.3 µM and 51 µM, respectively.
`COc1ccc2c(c1)/C(=C1/SC(=S)NC1=O)C(=O)N2` showed an IC50 against Protein kinase Pfmrk of 17.1 µM.
